Compound activity from PubChem BioAssay.
S100A4 inh HTS = inhibitors of S100A4-myosin IIA peptide binding, primary screen, biochemical, fluorescence polarization, TAMRA-MyoIIA peptide; Protein S100-A4 (Homo sapiens), P26447; inhibition, % at 10.7 µM; 0.14% of 360,000 active;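 active means mean inhibition of at least 70% across replicates, with every replicate also reaching that level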
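System – human S100A4 monomer protein, biochemical binding assay · Buffer or medium – Calcium-containing HEPES buffer, pH 7.2 · Timing – 5 min between mix addition and reading · Also added – TAMRA-labelled myosin IIA heavy-chain peptide probe, 5 nM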
MLL AF4-AF9 inh = inhibitors of AF4 peptide binding to AF9, primary screen, biochemical, AlphaScreen, biotin-AF4 peptide, FLAG-AF9, single point; 0.47% of 350,000 active; AID 651704, 2012; inhibition, % at 10 µM; Protein AF-9 (Homo sapiens), P42568;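 active means every replicate reaching a set inhibition limit, whatever the replicate mean, cut at about 25% in these data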;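 further: 0% = plate neutral control median and 100% = total signal loss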
ERAP1 HTS inh = human ERAP1 aminopeptidase inhibitors, primary screen, biochemical, single point, plate reader; Endoplasmic reticulum aminopeptidase 1 (Homo sapiens), Q9NZ08; recombinant ERAP1, Leu-AMC fluorescence, 60 min; inhibition, % at 10.7 µM; 0.15% of 340,000 active; AID 652197, 2013;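 active means mean replicate inhibition of at least 30%, or all replicates individually reaching that 30% level; inactive means mean below 30% and not every replicate reaching it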;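 further: 0% = neutral control wells and 100% = L-leucinethiol positive control wells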
Target sequence (Q9NZ08 whole entry, looked up): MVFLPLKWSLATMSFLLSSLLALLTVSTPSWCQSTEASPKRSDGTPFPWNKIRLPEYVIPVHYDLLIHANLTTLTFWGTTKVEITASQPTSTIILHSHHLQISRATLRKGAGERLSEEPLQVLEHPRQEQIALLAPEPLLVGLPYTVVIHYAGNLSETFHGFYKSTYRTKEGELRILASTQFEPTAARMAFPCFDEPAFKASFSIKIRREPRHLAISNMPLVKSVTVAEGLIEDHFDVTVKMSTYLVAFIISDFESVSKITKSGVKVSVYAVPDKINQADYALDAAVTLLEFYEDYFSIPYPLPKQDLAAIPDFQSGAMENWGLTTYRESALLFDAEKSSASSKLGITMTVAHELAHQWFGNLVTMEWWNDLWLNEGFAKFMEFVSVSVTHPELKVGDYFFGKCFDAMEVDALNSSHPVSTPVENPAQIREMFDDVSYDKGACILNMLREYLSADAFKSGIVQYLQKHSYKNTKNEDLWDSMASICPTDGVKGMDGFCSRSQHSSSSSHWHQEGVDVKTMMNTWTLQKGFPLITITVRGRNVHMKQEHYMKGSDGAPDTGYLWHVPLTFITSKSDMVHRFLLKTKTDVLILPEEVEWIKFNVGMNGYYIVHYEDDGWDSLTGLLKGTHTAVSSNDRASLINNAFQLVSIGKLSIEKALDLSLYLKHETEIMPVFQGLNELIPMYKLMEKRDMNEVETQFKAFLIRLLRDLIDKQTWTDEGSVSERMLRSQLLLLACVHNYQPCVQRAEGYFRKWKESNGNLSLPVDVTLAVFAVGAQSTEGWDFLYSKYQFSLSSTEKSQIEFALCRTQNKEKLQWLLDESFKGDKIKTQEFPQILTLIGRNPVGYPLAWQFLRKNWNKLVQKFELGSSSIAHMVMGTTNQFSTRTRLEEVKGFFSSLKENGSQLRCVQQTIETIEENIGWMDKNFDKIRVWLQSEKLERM
INS-1E GSIS act = GLuc luminescence reporter in INS-1E cells, primary screen for activators of glucose-dependent secretion of insulin; activation, % at 16.6 µM; INS-1E GLuc reporter insulin secretion, 2-3 h; AID 743287, 2014; 0.61% of 370,000 active;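 active means lowest replicate activation of at least 40%, so every replicate reaches that level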;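 further: 0% = median of neutral control wells and 100% = median of IBMX positive control wells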
RAD52 anneal inh = RAD52 DNA annealing inhibitors, primary screen, biochemical, FRET, single point, set 2 | recombinant RAD52 DNA annealing, FRET fluorescence | inhibition, % at 18.7 µM | 0.46% of 360,000 active;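 active means every replicate showing at least 50% inhibition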
Numbers without * were called inactive; · = no result shown; + = active, no number; ! = not active in a repeat. Only some compounds are listed: those with a hit (about 1.5% of all), similar ones and a draw of the others.

SMILES	S100A4 inh HTS	MLL AF4-AF9 inh	ERAP1 HTS inh	INS-1E GSIS act	RAD52 anneal inh
c1cncc(CN2C[C@@H]3N[C@H](C2)C3c2ccc(-c3cccnc3)cc2)c1 (stereo not given in full)	6	-9	-2	20	13
COCC(=O)N(C)C[C@@H]1Oc2ncc(-c3ccccc3C)cc2C(=O)N([C@@H](C)CO)C[C@H]1C	-6	-2	0	26	0
CC(C)n1cc(/C(N)=N/O)c(=O)n(Cc2ccccc2)c1=O	-2	-4	3	61*	-7
ClC(Cl)(c1nnnn1-c1ccccc1)c1nnnn1-c1ccccc1	·	·	·	139*	·
CCCNC(=O)N1CC(=O)N2[C@H](C1)[C@@H](c1ccc(-c3cccc(C)c3)cc1)[C@@H]2CO	5	-11	-1	-8	-5
COc1ccc(C#Cc2ccc3c(c2)[C@@H]2[C@@H](CCN2C(=O)c2ccncc2)[C@@H](CO)N3)cc1	·	·	·	-1	·
CSc1nc(N)n2nc(C(C)(C)C)cc2n1	-9	·	0	54*	2
O=C(O)c1ccc(Oc2ccc(C(F)(F)F)cn2)cc1	4	-2	-1	13	-11
COc1ccc(S(=O)(=O)Nc2ccc3c(c2)OC[C@@H](C)N(C(=O)NC(C)C)C[C@@H](C)[C@H](OC)CN(C)C3=O)cc1	8	-2	1	-5	-9
COCC(=O)N1CC2(CN(C(=O)NC(C)C)C2)c2c(n(C)c3cc(OC)ccc23)[C@H]1CO	·	-1	·	23	·
CCOC(=O)c1sc2ncn(/N=C/c3cccnc3)c(=O)c2c1C	·	·	·	52*	·
O=C(C[C@@H]1CC[C@@H](NS(=O)(=O)c2ccc(F)cc2)[C@@H](CO)O1)N1CCC(Cc2ccccc2)CC1	4	-1	1	-32	13
NC(=O)C1CCN(C(=O)CCNS(=O)(=O)c2ccccc2F)CC1	18	-3	0	48*	-5
CN(C)c1ccc(CN(CC2CCCO2)C(=O)c2cc3ccccc3o2)cc1 (stereo not given)	0	26*	0	-24	-7
C[C@H](CO)N1C[C@H](C)[C@@H](CN(C)Cc2ccc(-c3ccccc3)cc2)Oc2ccc(N(C)C)cc2C1=O	-4	29*	-5	-10	4
COc1cc(C(=O)NC2CCN(C)CC2)ccc1Nc1ncc2c(n1)N(Cc1ccccc1)CCC(=O)N2C	2	14	·	11	70*
O=C(OCc1ccccc1)/C(=C/c1ccc(Cl)cc1)NC(=O)c1ccccc1Cl	·	·	·	70*	·
F[B-](F)(F)COCc1ccccc1C#Cc1ccccc1	0	-2	3	98*	-4
O=S(=O)(c1ccc(-c2ccccc2)cc1)N1C[C@@H]2N[C@H](C1)C2c1ccc(-c2cncnc2)cc1 (stereo not given in full)	-13	-1	1	3	28
CCn1cnc2c1c(=O)n(CC(=O)NCC(F)(F)F)c(=O)n2Cc1ccccc1	-6	-1	58*	4	-10
CCNc1nc(C)nc2c1oc1ccccc12	·	·	·	67*	·
Cn1cnc(CCNC(=O)C[C@@H]2CC[C@H]3[C@@H](COC[C@@H](O)CN3C(=O)C3CC3)O2)c1	81*	-1	0	-4	-2
COc1ccc([C@H]2/C=C\CN(S(=O)(=O)c3cccc4cccnc34)[C@@H](C)C(=O)N2Cc2ccc(F)cc2)cc1	-1	·	-1	-1	-29
Cc1noc(C)c1S(=O)(=O)N(C)C[C@H]1OCCCC[C@H](C)Oc2ccc(NC(=O)NC3CCCCC3)cc2C(=O)N([C@H](C)CO)C[C@H]1C	·	·	·	7	·
CCCCCCn1c(N(CC)CC)nc2c1c(=O)[nH]c(=O)n2C	·	·	·	62*	·
SMILES	S100A4 inh HTS	MLL AF4-AF9 inh	ERAP1 HTS inh	INS-1E GSIS act	RAD52 anneal inh
COc1ccc(C2=NN(CCC(=O)NC3CCC(C)CC3)C(=O)CC2)cc1 (stereo not given)	88*	-1	-2	-6	2
O=c1[nH]c(=S)[nH]c2scc(-c3ccc(Br)cc3)c12	-1	-3	·	-2	-7
COc1ccc(-c2csc(N(CCCN(C)C)C(=O)c3ccccc3C)n2)cc1	-1	31*	-3	-14	48
N#CC(=C1C=C(Br)C(=NO)C=C1Cl)c1cccc2ccccc12	-3	26*	-4	-20	-13
O=C(Nc1cc(Br)ccc1O)c1cnn2c(C(F)F)cc(C3CC3)nc12	0	2	0	12	-18
C[C@@H]1CN([C@H](C)CO)C(=O)c2cc(/C=C/c3ccccc3)cnc2O[C@@H]1CN(C)C(=O)NC1CCCCC1	-6	0	3	-10	26
O=C(CCN1CCCCC1)N[C@H]1CC[C@H](CCNS(=O)(=O)c2ccc(F)cc2)O[C@H]1CO	1	2	1	15	9
Cc1nc(Cl)c2c(n1)NC(=O)CO2	4	-1	·	-1	-5
CC(=O)N(C)C[C@@H]1Oc2c(NS(C)(=O)=O)cccc2C(=O)N(C)C[C@H]1C	·	·	·	10	·
Cc1cccc(Nc2nc(N)c([N+](=O)[O-])c(NCCO)n2)c1	-1	2	0	26	-7
O=S(=O)(c1ccc(-c2ccccc2)cc1)N1C[C@@H]2N[C@H](C1)[C@@H]2c1ccc(-c2cccnc2)cc1	-2	2	-4	23	73*
Fc1ccc(CN2[C@@H]3CN(CC(F)(F)F)C[C@H]2C3c2ccc(Br)cc2)cc1 (stereo not given in full)	·	·	·	-36	·
CC(=O)Cc1nsc(NC(=O)c2ccc(-c3cccc(Cl)c3)o2)n1	7	3	1	42*	-19
CCOC(=O)c1ccccc1NC(=O)CN(c1ccccc1OC)S(C)(=O)=O	·	·	·	62*	·
COc1ccc(CCC(=O)OCC(=O)NCc2ccc(OC)c(OC)c2)cc1OC	-2	1	-6	18	-6
Cc1nc2c(c(N3CCOCC3)n1)OCC(=O)N2	8	·	1	73*	-13
CC(C)CC#Cc1cnc2c(c1)C(=O)N([C@H](C)CO)C[C@H](C)[C@H](CN(C)Cc1ccccc1)O2	3	-5	3	-18	20
Oc1cc2c(c(Cl)c1O)CCNCC2c1ccccc1 (stereo not given)	0	4	0	-5	-4
C[C@@H]1CN([C@H](C)CO)C(=O)c2cc(NC(=O)Nc3ccccc3)ccc2O[C@@H](C)CCCCO[C@H]1CN(C)Cc1ccc2c(c1)OCO2	3	19	-1	-33	61*
